The term MIC denotes the lowest concentration that inhibits growth of the organism. Higher therefore signals weaker potency.

Values after ≈ are worked out from the molar mass of the structure shown. Bounds are passed on as bounds.

Holding throughout (assay type): functional
Test [1] deals with Streptococcus pneumoniae. Nature of the test: Antimicrobial activity against drug-resistant Streptococcus pneumoniae isolate 3243 after 50 passages by multi-step resistance selection technique. Summed up:
(§1)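 Daily serial passage in subinhibitory drug levels in 1 ml cation-adjusted Mueller-Hinton broth with 5% lysed horse blood; fresh broth for tigecycline. Each day, 10 μl were taken from the tube one to two dilutions below the MIC whose turbidity matched the growth control, and used to set the next MIC. […] MIC by macrodilution.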

Test [2] has as its system Streptococcus pneumoniae. Nature of the test: Antimicrobial activity against drug-resistant Streptococcus pneumoniae isolate 3665 after 14 passages with Telithromycin measured after 10 antibiotic-free subculture by multi-step resistance selection technique.
Test [3] relates to Streptococcus pneumoniae. Nature of the test: Antimicrobial activity against drug-resistant Streptococcus pneumoniae isolate 3413 by NCCLS M7-A7 method.
Test [4] has as its system Streptococcus pneumoniae. Briefly: Antimicrobial activity against drug-resistant Streptococcus pneumoniae isolate 3009 by NCCLS M7-A7 method.
Test [5] concerns Streptococcus pneumoniae. Briefly: Antimicrobial activity against drug-resistant Streptococcus pneumoniae isolate 3676 by NCCLS M7-A7 method.
Test [6] relates to Streptococcus pneumoniae. Nature of the test: Antimicrobial activity against drug-resistant Streptococcus pneumoniae isolate 1077 after 15 passages with Telithromycin measured after 10 antibiotic-free subculture by multi-step resistance selection technique. An outline of the steps: (§2)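 Mutants selected by daily broth passage in subinhibitory drug in cation-adjusted Mueller-Hinton broth with 5% lysed horse blood. Stability was tested by 10 daily passages on blood agar without antibiotic, then macrodilution MIC.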

Test [7] deals with Streptococcus pneumoniae. Briefly: Antimicrobial activity against drug-resistant Streptococcus pneumoniae isolate 3243 by NCCLS M7-A7 method.
In test [8] the test system is Streptococcus pneumoniae. Briefly: Antimicrobial activity against drug-resistant Streptococcus pneumoniae isolate 1076 after 14 passages with Telithromycin measured after 10 antibiotic-free subculture by multi-step resistance selection technique. An outline of the steps: as §2
Test [9] has as its system Streptococcus pneumoniae. Nature of the test: Antimicrobial activity against drug-resistant Streptococcus pneumoniae isolate 3274 after 50 passages by multi-step resistance selection technique. An outline of the steps:
(§3)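 Daily serial passage in subinhibitory drug levels in 1 ml cation-adjusted Mueller-Hinton broth with 5% lysed horse blood; fresh broth for tigecycline. Each day, 10 μl were taken from the tube one to two dilutions below the MIC whose turbidity matched the growth control, and used to set the next MIC. MIC by macrodilution.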

In test [10] the test system is Streptococcus pneumoniae. Nature of the test: Antimicrobial activity against drug-resistant Streptococcus pneumoniae isolate 3274 by NCCLS M7-A7 method.
The test system of test [11] is Streptococcus pneumoniae. Nature of the test: Antimicrobial activity against drug-resistant Streptococcus pneumoniae isolate 3243 after 20 passages with moxifloxacin measured after 10 antibiotic-free subculture by multi-step resistance selection technique. An outline of the steps:
as §2

In test [12] the test system is Streptococcus pneumoniae. Nature of the test: Antimicrobial activity against drug-resistant Streptococcus pneumoniae isolate 3413 after 50 passages by multi-step resistance selection technique. An outline of the steps:
as §3

Test [13] relates to Streptococcus pneumoniae. Briefly: Antimicrobial activity against drug-resistant Streptococcus pneumoniae isolate 24 by NCCLS M7-A7 method.
For test [14], the system named is Streptococcus pneumoniae. Nature of the test: Antimicrobial activity against drug-resistant Streptococcus pneumoniae isolate 24 after 50 passages by multi-step resistance selection technique. Summed up:
as §3

Test [15] has as its system Streptococcus pneumoniae. Nature of the test: Antimicrobial activity against drug-resistant Streptococcus pneumoniae isolate 3676 after 14 passages with Telithromycin measured after 10 antibiotic-free subculture by multi-step resistance selection technique.
For test [16], the system named is Streptococcus pneumoniae. Briefly: Antimicrobial activity against drug-resistant Streptococcus pneumoniae isolate 3665 after 50 passages by multi-step resistance selection technique. Summed up: (§4)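 Daily serial passage in broth at subinhibitory drug levels: 1 ml cation-adjusted Mueller-Hinton broth with 5% lysed horse blood; fresh broth for tigecycline. Each day 10 μl inoculum taken from the tube one to two dilutions below MIC matching growth-control turbidity, used to set next MIC. Continued until ≥8-fold MIC rise, minimum 14, maximum 50 passages; MIC read by macrodilution.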

Test [17] relates to Streptococcus pneumoniae. Briefly: Antimicrobial activity against drug-resistant Streptococcus pneumoniae isolate 3009 after 21 passages by multi-step resistance selection technique. Summed up:
as §1

Test [18] concerns Streptococcus pneumoniae. Nature of the test: Antimicrobial activity against drug-resistant Streptococcus pneumoniae isolate 2527 after 14 passages by multi-step resistance selection technique. Summed up:
as §1

For test [19], the system named is Streptococcus pneumoniae. Nature of the test: Antimicrobial activity against drug-resistant Streptococcus pneumoniae isolate 1076 after 14 passages by multi-step resistance selection technique. Summed up:
as §1

In test [20] the test system is Streptococcus pneumoniae. Briefly: Antimicrobial activity against drug-resistant Streptococcus pneumoniae isolate 3676 after 14 passages by multi-step resistance selection technique. Summed up: as §4
For test [21], the system named is Streptococcus pneumoniae. Briefly: Antimicrobial activity against drug-resistant Streptococcus pneumoniae isolate 3413 after 30 passages by multi-step resistance selection technique. Summed up:
(§5)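 Daily serial passage in subinhibitory drug in cation-adjusted Mueller-Hinton broth with 5% lysed horse blood, 1 ml per tube, fresh broth for tigecycline. Each day, 10 μl was taken from the tube one to two dilutions below the MIC whose turbidity matched the growth control and used for the next MIC. Passaging ran until MIC rose ≥8 times, minimum 14 and maximum 50 passages. Clone MICs were read by macrodilution.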

The subject of test [22] is Streptococcus pneumoniae. Briefly: Antimicrobial activity against drug-resistant Streptococcus pneumoniae isolate 3665 after 14 passages by multi-step resistance selection technique. Summed up:
as §1

Test [23] deals with Streptococcus pneumoniae. Briefly: Antimicrobial activity against drug-resistant Streptococcus pneumoniae isolate 1077 after 15 passages by multi-step resistance selection technique. Summed up: as §5
The subject of test [24] is Streptococcus pneumoniae. Briefly: Antimicrobial activity against drug-resistant Streptococcus pneumoniae isolate 24 after 14 passages by multi-step resistance selection technique. Summed up:
as §1

The subject of test [25] is Streptococcus pneumoniae. Nature of the test: Antimicrobial activity against drug-resistant Streptococcus pneumoniae isolate 37 after 14 passages by multi-step resistance selection technique. Summed up:
as §4

For test [26], the system named is Streptococcus pneumoniae. Nature of the test: Antimicrobial activity against drug-resistant Streptococcus pneumoniae isolate 3274 after 48 passages by multi-step resistance selection technique. An outline of the steps:
as §5

The test system of test [27] is Streptococcus pneumoniae. Nature of the test: Antimicrobial activity against drug-resistant Streptococcus pneumoniae isolate 3243 after 29 passages by multi-step resistance selection technique. An outline of the steps: as §5

For `CO/N=C(\C(=O)N[C@@H]1C(=O)N2C(C(=O)O)=C(CSc3nc(=O)c(O)nn3C)CS[C@H]12)c1csc(N)n1` [CEFTRIAXONE], the minimum inhibitory concentration (MIC) stood at 0.25 µg/mL (≈ 0.451 µM) against Streptococcus pneumoniae [1]; 0.06 µg/mL (≈ 0.108 µM) in the test on Streptococcus pneumoniae [2]; 1 µg/mL (≈ 1.8 µM) with Streptococcus pneumoniae [3]; 0.03 µg/mL (≈ 0.0541 µM) in the test with Streptococcus pneumoniae [4]; 0.03 µg/mL (≈ 0.0541 µM) against Streptococcus pneumoniae [5]; 0.016 µg/mL (≈ 0.0289 µM) in the test on Streptococcus pneumoniae [6]. For the same compound, the minimum inhibitory concentration (MIC) is 0.125 µg/mL (≈ 0.225 µM) with Streptococcus pneumoniae [7]; 0.03 µg/mL (≈ 0.0541 µM) against Streptococcus pneumoniae [8]; 0.25 µg/mL (≈ 0.451 µM) with Streptococcus pneumoniae [9]; 0.125 µg/mL (≈ 0.225 µM) with Streptococcus pneumoniae [10]; 0.06 µg/mL (≈ 0.108 µM) with Streptococcus pneumoniae [11]; 1 µg/mL (≈ 1.8 µM) against Streptococcus pneumoniae [12]. For the same compound, the MIC against Streptococcus pneumoniae [13] worked out at 1 µg/mL (≈ 1.8 µM); against Streptococcus pneumoniae [14], 2 µg/mL (≈ 3.61 µM); with Streptococcus pneumoniae [15] it was 0.06 µg/mL (≈ 0.108 µM); with Streptococcus pneumoniae [16], 0.06 µg/mL (≈ 0.108 µM).

As for `CO/N=C1\CN(c2nc3c(cc2F)c(=O)c(C(=O)O)cn3C2CC2)CC1CN` (stereo not given) [GEMIFLOXACIN], the MIC against Streptococcus pneumoniae [1] worked out at 0.06 µg/mL (≈ 0.154 µM); against Streptococcus pneumoniae [17], 1 µg/mL (≈ 2.57 µM); against Streptococcus pneumoniae [2], 0.03 µg/mL (≈ 0.077 µM); in the test on Streptococcus pneumoniae [3], 0.016 µg/mL (≈ 0.0411 µM); against Streptococcus pneumoniae [4], 0.016 µg/mL (≈ 0.0411 µM); in the test on Streptococcus pneumoniae [5], 0.016 µg/mL (≈ 0.0411 µM). The MIC in the test on Streptococcus pneumoniae [6] stood at 0.25 µg/mL (≈ 0.642 µM); against Streptococcus pneumoniae [18], 2 µg/mL (≈ 5.14 µM); with Streptococcus pneumoniae [7], 0.016 µg/mL (≈ 0.0411 µM); against Streptococcus pneumoniae [8], 0.25 µg/mL (≈ 0.642 µM); in the test on Streptococcus pneumoniae [9] it was 0.06 µg/mL (≈ 0.154 µM); against Streptococcus pneumoniae [10], 0.016 µg/mL (≈ 0.0411 µM). Besides, the MIC against Streptococcus pneumoniae [11] worked out at 0.06 µg/mL (≈ 0.154 µM); in the test with Streptococcus pneumoniae [12] it was 0.016 µg/mL (≈ 0.0411 µM); with Streptococcus pneumoniae [13] it was 0.016 µg/mL (≈ 0.0411 µM); against Streptococcus pneumoniae [14] it was 0.03 µg/mL (≈ 0.077 µM); in the test on Streptococcus pneumoniae [15], 0.06 µg/mL (≈ 0.154 µM); in the test on Streptococcus pneumoniae [16], 0.06 µg/mL (≈ 0.154 µM).

For the compound `C[C@@H](O)[C@H]1C(=O)N2C(C(=O)O)=C(SCCNC=N)C[C@H]12` [IMIPENEM ANHYDROUS], the MIC was 0.016 µg/mL (≈ 0.0534 µM) with Streptococcus pneumoniae [1]; 0.008 µg/mL (≈ 0.0267 µM) against Streptococcus pneumoniae [2]; 0.125 µg/mL (≈ 0.418 µM) in the test on Streptococcus pneumoniae [3]; 0.008 µg/mL (≈ 0.0267 µM) in the test on Streptococcus pneumoniae [4]; 0.016 µg/mL (≈ 0.0534 µM) against Streptococcus pneumoniae [5]; 0.008 µg/mL (≈ 0.0267 µM) with Streptococcus pneumoniae [6]. Moreover, the MIC against Streptococcus pneumoniae [7] came out at 0.016 µg/mL (≈ 0.0534 µM); against Streptococcus pneumoniae [8], 0.004 µg/mL (≈ 0.0134 µM); against Streptococcus pneumoniae [9], 0.03 µg/mL (≈ 0.1 µM); in the test with Streptococcus pneumoniae [10], 0.016 µg/mL (≈ 0.0534 µM); against Streptococcus pneumoniae [11], 0.004 µg/mL (≈ 0.0134 µM); in the test with Streptococcus pneumoniae [12] it was 0.06 µg/mL (≈ 0.2 µM). Also, the MIC with Streptococcus pneumoniae [13] is 0.5 µg/mL (≈ 1.67 µM); in the test on Streptococcus pneumoniae [14] it was 0.5 µg/mL (≈ 1.67 µM); in the test with Streptococcus pneumoniae [15] it was 0.008 µg/mL (≈ 0.0267 µM); against Streptococcus pneumoniae [16], 0.016 µg/mL (≈ 0.0534 µM).

Consider `CC[C@H]1OC(=O)[C@H](C)C(=O)[C@H](C)[C@@H](O[C@@H]2O[C@H](C)C[C@H](N(C)C)[C@H]2O)[C@](C)(OC)C[C@@H](C)C(=O)[C@H](C)[C@H]2N(CCCCn3cnc(-c4cccnc4)c3)C(=O)O[C@]12C` [TELITHROMYCIN], for which the minimum inhibitory concentration (MIC) in the test on Streptococcus pneumoniae [19] is > 64 µg/mL; with Streptococcus pneumoniae [20], 2 µg/mL (≈ 2.46 µM); with Streptococcus pneumoniae [2], 0.25 µg/mL (≈ 0.308 µM); against Streptococcus pneumoniae [3] it was 0.03 µg/mL (≈ 0.0369 µM); against Streptococcus pneumoniae [21], 0.25 µg/mL (≈ 0.308 µM); against Streptococcus pneumoniae [22], 2 µg/mL (≈ 2.46 µM). The MIC worked out at 0.016 µg/mL (≈ 0.0197 µM) in the test on Streptococcus pneumoniae [4]; 0.06 µg/mL (≈ 0.0739 µM) against Streptococcus pneumoniae [5]; 0.25 µg/mL (≈ 0.308 µM) against Streptococcus pneumoniae [23]; 0.25 µg/mL (≈ 0.308 µM) in the test on Streptococcus pneumoniae [6]; 0.004 µg/mL (≈ 0.00493 µM) against Streptococcus pneumoniae [7]; 32 µg/mL (≈ 39.4 µM) against Streptococcus pneumoniae [24]. The MIC against Streptococcus pneumoniae [8] is > 64 µg/mL; with Streptococcus pneumoniae [25] it was 4 µg/mL (≈ 4.93 µM); in the test on Streptococcus pneumoniae [10], 0.004 µg/mL (≈ 0.00493 µM); in the test on Streptococcus pneumoniae [11], 0.016 µg/mL (≈ 0.0197 µM); against Streptococcus pneumoniae [13], 0.25 µg/mL (≈ 0.308 µM); against Streptococcus pneumoniae [26], 0.5 µg/mL (≈ 0.616 µM). Besides, the MIC in the test with Streptococcus pneumoniae [15] and in the test on Streptococcus pneumoniae [27] was 0.06 µg/mL (≈ 0.0739 µM) each time.

Regarding `CN(C)c1cc(NC(=O)CNC(C)(C)C)c(O)c2c1C[C@H]1C[C@H]3[C@H](N(C)C)C(O)=C(C(N)=O)C(=O)[C@@]3(O)C(O)=C1C2=O` [TIGECYCLINE], the MIC against Streptococcus pneumoniae [1] came to 0.03 µg/mL (≈ 0.0512 µM); with Streptococcus pneumoniae [2] it was 0.03 µg/mL (≈ 0.0512 µM); in the test with Streptococcus pneumoniae [3] it was 0.016 µg/mL (≈ 0.0273 µM); with Streptococcus pneumoniae [5] it was 0.016 µg/mL (≈ 0.0273 µM); in the test with Streptococcus pneumoniae [6], 0.03 µg/mL (≈ 0.0512 µM); against Streptococcus pneumoniae [7] it was 0.03 µg/mL (≈ 0.0512 µM). Moreover, the MIC against Streptococcus pneumoniae [8], in the test with Streptococcus pneumoniae [9], with Streptococcus pneumoniae [10], in the test on Streptococcus pneumoniae [11], against Streptococcus pneumoniae [12] and with Streptococcus pneumoniae [13] was 0.03 µg/mL (≈ 0.0512 µM) each time. For the same compound, the MIC against Streptococcus pneumoniae [14] came to 0.03 µg/mL (≈ 0.0512 µM); against Streptococcus pneumoniae [15], 0.03 µg/mL (≈ 0.0512 µM); against Streptococcus pneumoniae [16], 0.016 µg/mL (≈ 0.0273 µM).
